According to ChEMBL document CHEMBL4400539, “Discovery of a Novel Chemotype of Histone Lysine Methyltransferase EHMT1/2 (GLP/G9a) Inhibitors: Rational Design, Synthesis, Biological Evaluation, and Co-crystal Structure” (J Med Chem, 2019):
Activity calls are given as the source filed them. The calls are words filed in the database; no cut-off is given here.

Columns and labels:
[1] = biological target: T1, Histone-lysine N-methyltransferase EHMT2 (Homo sapiens, UniProt Q96KQ7); assay: Inhibition of recombinant human G9a using biotinylated-Histone H3 peptide (1 to 21 residues) after 30 mins in presence of SAM by AlphaLISA assay
T1 sequence (Q96KQ7 whole entry): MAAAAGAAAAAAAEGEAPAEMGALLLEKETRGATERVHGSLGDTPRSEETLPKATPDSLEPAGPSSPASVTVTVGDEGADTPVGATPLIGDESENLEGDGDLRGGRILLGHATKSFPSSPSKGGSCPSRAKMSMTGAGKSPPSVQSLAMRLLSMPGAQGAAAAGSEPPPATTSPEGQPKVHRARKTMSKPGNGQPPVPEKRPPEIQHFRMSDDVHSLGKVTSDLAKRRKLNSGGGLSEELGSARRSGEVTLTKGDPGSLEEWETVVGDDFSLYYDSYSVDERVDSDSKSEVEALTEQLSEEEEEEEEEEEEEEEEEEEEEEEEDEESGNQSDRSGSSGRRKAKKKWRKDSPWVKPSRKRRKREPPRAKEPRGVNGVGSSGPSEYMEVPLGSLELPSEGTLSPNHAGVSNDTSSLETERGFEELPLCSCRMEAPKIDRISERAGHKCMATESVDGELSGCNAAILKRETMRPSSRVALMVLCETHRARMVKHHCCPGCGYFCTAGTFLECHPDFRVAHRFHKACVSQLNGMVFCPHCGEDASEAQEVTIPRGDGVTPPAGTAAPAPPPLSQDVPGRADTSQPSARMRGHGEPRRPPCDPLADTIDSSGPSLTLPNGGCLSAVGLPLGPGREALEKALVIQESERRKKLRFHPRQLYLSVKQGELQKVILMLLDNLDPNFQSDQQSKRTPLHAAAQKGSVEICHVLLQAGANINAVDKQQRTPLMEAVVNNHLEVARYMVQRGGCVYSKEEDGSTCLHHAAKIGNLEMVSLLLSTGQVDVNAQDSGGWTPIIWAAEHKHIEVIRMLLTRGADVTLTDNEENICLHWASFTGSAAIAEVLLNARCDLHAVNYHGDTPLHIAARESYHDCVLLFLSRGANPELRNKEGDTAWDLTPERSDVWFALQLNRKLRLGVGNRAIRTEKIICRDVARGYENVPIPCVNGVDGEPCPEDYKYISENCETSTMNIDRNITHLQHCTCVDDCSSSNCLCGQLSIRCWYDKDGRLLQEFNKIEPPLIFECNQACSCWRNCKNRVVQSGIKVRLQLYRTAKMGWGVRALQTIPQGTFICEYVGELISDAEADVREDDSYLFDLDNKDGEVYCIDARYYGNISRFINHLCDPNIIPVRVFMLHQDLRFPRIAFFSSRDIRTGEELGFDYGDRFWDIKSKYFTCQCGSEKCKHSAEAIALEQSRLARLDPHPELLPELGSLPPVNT

[2] = biological target: DNA (cytosine-5)-methyltransferase 1 (Homo sapiens, UniProt P26358); assay: Inhibition of N-terminal GST-tagged recombinant full length human DNMT1 (2 to 1632 residues) using poly(dI-dC)):poly(dI-dC) as substrate preincubated for 20 mins followed by [3H]-SAM and measured after 60 mins by scintillation counting
DNA (cytosine-5)-methyltransferase 1, sequence (P26358 whole entry, the tested form may be a part): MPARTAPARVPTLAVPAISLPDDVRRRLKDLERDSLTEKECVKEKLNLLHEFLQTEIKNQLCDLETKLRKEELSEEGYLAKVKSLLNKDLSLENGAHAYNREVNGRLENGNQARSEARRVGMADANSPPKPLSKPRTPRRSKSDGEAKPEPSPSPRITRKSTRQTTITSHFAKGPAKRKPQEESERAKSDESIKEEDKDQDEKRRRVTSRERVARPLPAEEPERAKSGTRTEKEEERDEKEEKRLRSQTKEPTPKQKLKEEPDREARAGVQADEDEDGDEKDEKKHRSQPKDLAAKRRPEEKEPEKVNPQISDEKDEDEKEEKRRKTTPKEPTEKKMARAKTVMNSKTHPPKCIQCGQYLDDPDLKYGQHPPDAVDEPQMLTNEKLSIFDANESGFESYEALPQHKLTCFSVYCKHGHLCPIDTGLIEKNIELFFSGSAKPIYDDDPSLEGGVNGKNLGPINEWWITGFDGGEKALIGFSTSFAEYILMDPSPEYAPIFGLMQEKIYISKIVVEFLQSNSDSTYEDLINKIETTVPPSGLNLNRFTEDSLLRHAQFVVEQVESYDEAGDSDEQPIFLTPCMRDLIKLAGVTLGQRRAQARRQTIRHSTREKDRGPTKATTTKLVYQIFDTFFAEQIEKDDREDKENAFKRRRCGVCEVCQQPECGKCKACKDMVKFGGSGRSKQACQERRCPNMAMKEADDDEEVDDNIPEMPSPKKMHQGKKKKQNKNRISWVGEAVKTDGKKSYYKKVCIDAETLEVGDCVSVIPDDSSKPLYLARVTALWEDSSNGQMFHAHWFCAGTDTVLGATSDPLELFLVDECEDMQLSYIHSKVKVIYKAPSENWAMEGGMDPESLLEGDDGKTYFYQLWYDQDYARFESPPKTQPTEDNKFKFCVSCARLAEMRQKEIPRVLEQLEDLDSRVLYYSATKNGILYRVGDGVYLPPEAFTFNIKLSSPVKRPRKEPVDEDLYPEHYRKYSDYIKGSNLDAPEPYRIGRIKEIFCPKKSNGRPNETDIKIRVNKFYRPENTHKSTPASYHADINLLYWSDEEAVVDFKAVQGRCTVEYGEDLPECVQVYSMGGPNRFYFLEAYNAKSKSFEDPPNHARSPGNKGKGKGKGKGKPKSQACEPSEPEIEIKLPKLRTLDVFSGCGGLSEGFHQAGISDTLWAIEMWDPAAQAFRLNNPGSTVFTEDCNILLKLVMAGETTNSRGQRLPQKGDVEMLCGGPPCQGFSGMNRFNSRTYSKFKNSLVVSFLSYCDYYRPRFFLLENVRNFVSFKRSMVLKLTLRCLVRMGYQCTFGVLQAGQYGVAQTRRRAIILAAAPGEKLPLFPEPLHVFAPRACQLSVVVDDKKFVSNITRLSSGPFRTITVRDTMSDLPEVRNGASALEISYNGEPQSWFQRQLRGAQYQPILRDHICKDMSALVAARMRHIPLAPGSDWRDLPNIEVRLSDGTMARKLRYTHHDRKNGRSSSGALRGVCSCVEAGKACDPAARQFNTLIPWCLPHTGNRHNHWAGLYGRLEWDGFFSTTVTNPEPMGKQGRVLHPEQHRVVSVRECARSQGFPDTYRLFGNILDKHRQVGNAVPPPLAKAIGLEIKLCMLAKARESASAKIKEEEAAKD

[3] = biological target: T2, Lysine-specific demethylase 4A (Homo sapiens) (UniProt O75164); assay: Inhibition of recombinant human JMJD2A at 10 to 25 uM using biotinylated-Histone H3 peptide (1 to 21 residues) as substrate preincubated for 30 mins followed by substrate addition and measured after 60 mins in presence of SAM by AlphaLISA assay relative to control
T2 sequence (whole entry): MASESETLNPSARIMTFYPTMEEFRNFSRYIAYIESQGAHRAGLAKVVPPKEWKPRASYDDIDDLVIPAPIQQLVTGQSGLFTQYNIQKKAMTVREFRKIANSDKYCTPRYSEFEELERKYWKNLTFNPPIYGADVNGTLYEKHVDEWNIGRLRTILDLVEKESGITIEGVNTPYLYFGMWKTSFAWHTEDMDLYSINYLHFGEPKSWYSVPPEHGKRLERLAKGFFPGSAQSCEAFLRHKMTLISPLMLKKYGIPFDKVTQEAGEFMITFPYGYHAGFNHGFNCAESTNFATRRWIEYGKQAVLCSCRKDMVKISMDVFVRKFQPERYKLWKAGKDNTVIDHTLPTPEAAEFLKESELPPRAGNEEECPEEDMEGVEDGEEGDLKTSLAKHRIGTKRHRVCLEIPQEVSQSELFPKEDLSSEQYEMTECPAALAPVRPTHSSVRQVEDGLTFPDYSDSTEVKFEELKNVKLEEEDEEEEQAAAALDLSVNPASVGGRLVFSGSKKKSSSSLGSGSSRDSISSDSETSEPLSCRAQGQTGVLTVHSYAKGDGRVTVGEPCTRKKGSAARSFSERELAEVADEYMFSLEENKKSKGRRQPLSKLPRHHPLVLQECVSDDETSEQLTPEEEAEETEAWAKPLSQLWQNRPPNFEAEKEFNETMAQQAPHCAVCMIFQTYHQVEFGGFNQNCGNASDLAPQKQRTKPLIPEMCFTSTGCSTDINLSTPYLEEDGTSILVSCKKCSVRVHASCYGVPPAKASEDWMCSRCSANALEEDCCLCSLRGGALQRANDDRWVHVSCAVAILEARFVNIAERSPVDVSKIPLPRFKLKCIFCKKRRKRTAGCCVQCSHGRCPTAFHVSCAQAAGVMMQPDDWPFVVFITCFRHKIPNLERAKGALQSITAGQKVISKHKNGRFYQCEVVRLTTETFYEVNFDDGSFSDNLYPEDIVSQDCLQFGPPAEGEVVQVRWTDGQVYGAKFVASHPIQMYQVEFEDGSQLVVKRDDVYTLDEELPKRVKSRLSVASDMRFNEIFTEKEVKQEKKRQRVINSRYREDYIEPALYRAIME

[4] = Metabolic stability in human liver microsomes assessed as parent compound turn over percentage at 1 mM preincubated for 5 mins followed by NADPH addition and measured for 60 mins by UHPLC analysis; assay type: ADME, Microsome; conditions: read-out: Drug metabolism
[5] = Apparent permeability of the compound after 24 hrs by PAMPA; assay type: ADME
[6] = Apparent permeability of the compound after 24 hrs by BBB-PAMPA; assay type: ADME
MCF7 = assay: Cytotoxicity against human MCF7 cells assessed as reduction in cell viability at 0.05 to 50 uM after 48 to 72 hrs by MTT assay; assay type: cell-based; conditions: mcf7, 50 µM
Procedure, shortened: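 MCF-7, MDA-MB-231 and U-343 cells exposed 24, 48 and 72 h to 0.05, 0.5, 5 and 50 μM compound; viability by MTT reduction to formazan versus vehicle; mean ± SD of at least three independent experiments.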

[7] = biological target: T3, Histone-lysine N-methyltransferase EHMT2 (Homo sapiens) (UniProt Q96KQ7)
T3 sequence (whole entry): T1 sequence (Q96KQ7 whole entry)

[8] = biological target: T1, Histone-lysine N-methyltransferase EHMT2; assay: Competitive inhibition of recombinant human G9a using biotinylated-Histone H3 peptide (1 to 21 residues) as substrate at varying concentration after 30 mins in presence SAM by Lineweaver-Burk plot analysis

COc1cc2c(cc1OCCCN1CCCC1)N=C(C1CCCCC1)CN=C2NC1CCN(C(C)C)CC1
IC50 [1]: 23 nM | IC50 [2]: 3100 nM | inhibition [3]: inactive | metabolised at 1 h [4]: 2.25% | Papp [5]: 4.8 ×10⁻⁷ cm/s | Papp [6]: 2.3 ×10⁻⁷ cm/s | Activity (MCF7): Toxic | Kdiss [7]: 0.0351 | Ki [8]: 13.8 nM
